According to ChEMBL document CHEMBL4610115, “Azidothymidine "Clicked" into 1,2,3-Triazoles: First Report on Carbonic Anhydrase-Telomerase Dual-Hybrid Inhibitors” (J Med Chem, 2020):
Active and inactive are the calls of the source. No cut-off for these calls is given here.

Legend:
[1] = target: Telomerase reverse transcriptase (Homo sapiens) (UniProt O14746); assay: Inhibition of telomerase in human PC3 cells at 20 uM incubated for 48 hrs by TRAP assay; format: cell-based; settings: PC-3
Outline: (§1)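 Mycoplasma-tested PC3 or HT-29 cells in RPMI-1640/10% FBS were exposed to a final 20 μM for 48 h. Cells were lysed in CHAPS/glycerol Tris buffer (pH 7.5), and 5 μg extract protein was used for TS-primer elongation (30 min, 37 °C) followed by CX-primer/Taq PCR for 30 cycles. Products were run on 12% nondenaturing PAGE with SYBR Green I densitometry. Quadruplicate; mean ± SEM; t-test.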

[2] = target: Telomerase reverse transcriptase (Homo sapiens) (UniProt O14746); assay: Inhibition of telomerase in human HT-29 cells at 20 uM incubated for 48 hrs by TRAP assay; format: cell-based; outline: as §1
PC-3 = assay: Effect on telomerase mRNA expression in human PC3 cells at 20 uM incubated for 48 hrs by real-time RT-PCR analysis; format: ADME, cell-based; settings: pc-3, 48 h
Outline: (§2)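 PC3 and HT-29 cells were grown in RPMI-1640 with 10% FBS at 37 °C under 5% CO2, after mycoplasma testing. Cells were exposed to a final 20 μM for 48 h. hTERT mRNA was measured and normalized to 18S RNA, with standard curves from serial cDNA dilutions (1:40–1:320). Runs were done in quadruplicate; results are mean ± SEM, compared by Student's t-test.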

HT-29 = assay: Effect on telomerase mRNA expression in human HT-29 cells at 20 uM incubated for 48 hrs by real-time RT-PCR analysis; format: ADME, cell-based; settings: ht-29, 48 h; outline: as §2
Carbonic anhydrase 9 = Carbonic anhydrase 9 (Homo sapiens, UniProt Q16790); assay: Inhibition of human CA9 pre-incubated for 15 mins by stopped flow CO2 hydrase assay

Telomerase reverse transcriptase (Homo sapiens), sequence (O14746 whole entry): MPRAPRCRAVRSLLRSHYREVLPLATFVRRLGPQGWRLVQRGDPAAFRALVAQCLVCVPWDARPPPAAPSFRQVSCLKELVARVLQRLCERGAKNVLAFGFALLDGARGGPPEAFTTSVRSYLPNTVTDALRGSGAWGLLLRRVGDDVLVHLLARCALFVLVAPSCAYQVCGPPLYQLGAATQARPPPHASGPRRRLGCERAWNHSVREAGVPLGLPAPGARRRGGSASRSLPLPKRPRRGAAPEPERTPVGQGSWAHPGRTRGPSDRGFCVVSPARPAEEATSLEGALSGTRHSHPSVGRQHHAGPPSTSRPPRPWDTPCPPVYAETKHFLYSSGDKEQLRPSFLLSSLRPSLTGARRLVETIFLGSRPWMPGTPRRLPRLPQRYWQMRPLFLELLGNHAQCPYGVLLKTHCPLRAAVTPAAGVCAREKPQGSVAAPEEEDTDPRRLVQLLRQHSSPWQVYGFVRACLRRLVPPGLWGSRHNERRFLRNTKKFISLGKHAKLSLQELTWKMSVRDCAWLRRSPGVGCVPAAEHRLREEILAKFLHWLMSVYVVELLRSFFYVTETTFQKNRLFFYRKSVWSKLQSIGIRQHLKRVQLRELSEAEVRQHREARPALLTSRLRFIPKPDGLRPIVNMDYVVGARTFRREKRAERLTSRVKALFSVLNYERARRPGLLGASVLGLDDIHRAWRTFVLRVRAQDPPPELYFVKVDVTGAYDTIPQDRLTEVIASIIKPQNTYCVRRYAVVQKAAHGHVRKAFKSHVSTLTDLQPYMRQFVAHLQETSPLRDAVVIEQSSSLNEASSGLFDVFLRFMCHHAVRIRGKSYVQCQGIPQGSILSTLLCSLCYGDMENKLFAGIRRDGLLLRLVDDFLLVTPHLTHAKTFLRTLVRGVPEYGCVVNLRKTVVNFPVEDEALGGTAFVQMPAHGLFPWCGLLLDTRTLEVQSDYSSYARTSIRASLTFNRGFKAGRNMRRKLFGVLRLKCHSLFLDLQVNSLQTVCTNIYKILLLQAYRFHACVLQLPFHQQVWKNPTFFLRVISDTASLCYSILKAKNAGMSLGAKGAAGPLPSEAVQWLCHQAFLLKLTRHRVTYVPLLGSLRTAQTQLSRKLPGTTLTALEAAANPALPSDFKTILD

inhibition [1]	inhibition [2]	Ki (Carbonic anhydrase 9)	Structure (SMILES)	Activity (PC-3)	Activity (HT-29)
inactive	inactive	–	Cc1cn([C@H]2C[C@H](n3cc(COC(=O)c4ccc(S(N)(=O)=O)cc4)nn3)[C@@H](CO)O2)c(=O)[nH]c1=O	Non-Toxic	Non-Toxic
inactive	inactive	–	Cc1cn([C@H]2C[C@H](n3cc(CNC(=O)c4ccc(S(N)(=O)=O)cc4)nn3)[C@@H](CO)O2)c(=O)[nH]c1=O	Non-Toxic	Non-Toxic

The next lines start with the molecule.

Structure (SMILES)	inhibition [1]	inhibition [2]	Ki (Carbonic anhydrase 9)	Activity (PC-3)	Activity (HT-29)
Cc1cn([C@H]2C[C@H](n3cc(C[Se]c4ccc(NC(=S)Nc5cccc(S(N)(=O)=O)c5)cc4)nn3)[C@@H](CO)O2)c(=O)[nH]c1=O	Active	Active	–	Non-Toxic	Non-Toxic
Cc1cn([C@H]2C[C@H](n3cc(COc4ccc(S(N)(=O)=O)cc4)nn3)[C@@H](CO)O2)c(=O)[nH]c1=O	Active	Active	–	Non-Toxic	Non-Toxic
Cc1cn([C@H]2C[C@H](n3cc(COC(=O)c4ccc(Cl)c(S(N)(=O)=O)c4)nn3)[C@@H](CO)O2)c(=O)[nH]c1=O	–	–	240 nM	–	–
